We go through two compounds from ChEMBL document CHEMBL5678818, “Discovery of potent SOS1 inhibitors that block RAS activation via disruption of the RAS-SOS1 interaction” (Proc Natl Acad Sci U S A, 2019).

Calls of active or inactive are those of the source. The calls are words filed in the database; no cut-off is given here.

The target of assay [1] is T1, Mitogen-activated protein kinase 15 (Homo sapiens) (UniProt Q8TD08).
T1 sequence (whole entry): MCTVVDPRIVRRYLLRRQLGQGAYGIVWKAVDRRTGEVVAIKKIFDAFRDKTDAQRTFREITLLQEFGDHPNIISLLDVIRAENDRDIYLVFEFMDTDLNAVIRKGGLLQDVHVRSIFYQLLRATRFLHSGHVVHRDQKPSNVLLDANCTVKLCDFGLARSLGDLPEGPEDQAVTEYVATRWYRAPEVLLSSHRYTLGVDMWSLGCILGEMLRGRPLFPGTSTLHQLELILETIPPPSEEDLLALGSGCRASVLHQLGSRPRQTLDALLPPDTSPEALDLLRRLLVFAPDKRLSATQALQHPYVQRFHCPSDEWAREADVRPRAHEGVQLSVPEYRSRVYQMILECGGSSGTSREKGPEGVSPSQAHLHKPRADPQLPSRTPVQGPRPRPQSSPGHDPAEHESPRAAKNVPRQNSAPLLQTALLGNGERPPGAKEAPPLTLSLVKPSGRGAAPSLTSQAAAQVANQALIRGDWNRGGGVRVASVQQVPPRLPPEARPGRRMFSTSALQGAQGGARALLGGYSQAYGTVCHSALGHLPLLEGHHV
The assay can be described thus: Inhibition of ERK8 (unknown origin) assessed as residual activity at 100 nM by KINOMEscan analysis relative to control.

Assay [2] relates to Receptor-type tyrosine-protein kinase FLT3 (Homo sapiens), P36888 [D835Y]. Nature of the assay: Inhibition of FLT3 D835Y mutant (unknown origin) assessed as residual activity at 100 nM by KINOMEscan analysis relative to control.
The target in assay [3] is Tyrosine-protein kinase Fyn (Homo sapiens) (UniProt P06241). Nature of the assay: Inhibition of FYN (unknown origin) assessed as residual activity at 100 nM by KINOMEscan analysis relative to control.
Chain of Tyrosine-protein kinase Fyn (Homo sapiens) (P06241 2-537 limits assumed): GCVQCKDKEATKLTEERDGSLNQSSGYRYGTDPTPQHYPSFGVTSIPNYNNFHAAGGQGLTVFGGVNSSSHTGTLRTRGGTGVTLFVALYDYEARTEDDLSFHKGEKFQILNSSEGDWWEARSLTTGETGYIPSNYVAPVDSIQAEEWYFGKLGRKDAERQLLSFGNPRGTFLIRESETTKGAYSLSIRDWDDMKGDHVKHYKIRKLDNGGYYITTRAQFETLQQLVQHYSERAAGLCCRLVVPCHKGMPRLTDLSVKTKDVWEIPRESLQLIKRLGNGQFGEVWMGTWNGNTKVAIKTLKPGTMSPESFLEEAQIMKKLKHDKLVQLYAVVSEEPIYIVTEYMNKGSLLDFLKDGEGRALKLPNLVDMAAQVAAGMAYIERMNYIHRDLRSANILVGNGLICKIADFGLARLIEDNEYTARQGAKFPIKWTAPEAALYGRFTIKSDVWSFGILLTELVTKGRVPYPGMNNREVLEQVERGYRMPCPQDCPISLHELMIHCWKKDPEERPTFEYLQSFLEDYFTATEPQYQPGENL
Assay [4] concerns the target Tyrosine-protein kinase Lyn (Homo sapiens) (UniProt P07948). Nature of the assay: Inhibition of LYN (unknown origin) assessed as residual activity at 100 nM by KINOMEscan analysis relative to control.
The target of assay [5] is Maternal embryonic leucine zipper kinase (Homo sapiens) (UniProt Q14680). The assay can be described thus: Inhibition of MELK (unknown origin) assessed as residual activity at 100 nM by KINOMEscan analysis relative to control.
Chain of Maternal embryonic leucine zipper kinase (Homo sapiens) (Q14680 whole entry, looked up): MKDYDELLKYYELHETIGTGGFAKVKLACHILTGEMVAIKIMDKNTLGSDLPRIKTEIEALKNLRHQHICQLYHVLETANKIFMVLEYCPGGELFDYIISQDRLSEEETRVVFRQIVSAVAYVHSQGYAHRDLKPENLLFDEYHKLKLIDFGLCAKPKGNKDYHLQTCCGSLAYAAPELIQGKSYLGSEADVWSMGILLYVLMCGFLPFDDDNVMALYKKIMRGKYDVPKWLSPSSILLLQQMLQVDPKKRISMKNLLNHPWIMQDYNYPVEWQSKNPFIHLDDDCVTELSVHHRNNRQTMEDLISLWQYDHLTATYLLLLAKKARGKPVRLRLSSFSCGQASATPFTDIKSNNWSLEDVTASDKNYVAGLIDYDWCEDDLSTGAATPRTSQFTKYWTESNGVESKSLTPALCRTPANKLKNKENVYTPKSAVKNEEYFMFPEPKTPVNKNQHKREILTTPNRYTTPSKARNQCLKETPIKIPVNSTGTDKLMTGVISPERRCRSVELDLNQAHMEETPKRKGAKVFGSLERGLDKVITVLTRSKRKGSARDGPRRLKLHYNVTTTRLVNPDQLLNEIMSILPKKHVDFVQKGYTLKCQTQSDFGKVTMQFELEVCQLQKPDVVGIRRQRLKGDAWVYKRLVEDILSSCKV
In assay [6] the target is Mitogen-activated protein kinase kinase kinase 10 (Homo sapiens) (UniProt Q02779). Nature of the assay: Inhibition of MLK2 (unknown origin) assessed as residual activity at 100 nM by KINOMEscan analysis relative to control.
Chain of Mitogen-activated protein kinase kinase kinase 10 (Homo sapiens) (Q02779 whole entry, looked up): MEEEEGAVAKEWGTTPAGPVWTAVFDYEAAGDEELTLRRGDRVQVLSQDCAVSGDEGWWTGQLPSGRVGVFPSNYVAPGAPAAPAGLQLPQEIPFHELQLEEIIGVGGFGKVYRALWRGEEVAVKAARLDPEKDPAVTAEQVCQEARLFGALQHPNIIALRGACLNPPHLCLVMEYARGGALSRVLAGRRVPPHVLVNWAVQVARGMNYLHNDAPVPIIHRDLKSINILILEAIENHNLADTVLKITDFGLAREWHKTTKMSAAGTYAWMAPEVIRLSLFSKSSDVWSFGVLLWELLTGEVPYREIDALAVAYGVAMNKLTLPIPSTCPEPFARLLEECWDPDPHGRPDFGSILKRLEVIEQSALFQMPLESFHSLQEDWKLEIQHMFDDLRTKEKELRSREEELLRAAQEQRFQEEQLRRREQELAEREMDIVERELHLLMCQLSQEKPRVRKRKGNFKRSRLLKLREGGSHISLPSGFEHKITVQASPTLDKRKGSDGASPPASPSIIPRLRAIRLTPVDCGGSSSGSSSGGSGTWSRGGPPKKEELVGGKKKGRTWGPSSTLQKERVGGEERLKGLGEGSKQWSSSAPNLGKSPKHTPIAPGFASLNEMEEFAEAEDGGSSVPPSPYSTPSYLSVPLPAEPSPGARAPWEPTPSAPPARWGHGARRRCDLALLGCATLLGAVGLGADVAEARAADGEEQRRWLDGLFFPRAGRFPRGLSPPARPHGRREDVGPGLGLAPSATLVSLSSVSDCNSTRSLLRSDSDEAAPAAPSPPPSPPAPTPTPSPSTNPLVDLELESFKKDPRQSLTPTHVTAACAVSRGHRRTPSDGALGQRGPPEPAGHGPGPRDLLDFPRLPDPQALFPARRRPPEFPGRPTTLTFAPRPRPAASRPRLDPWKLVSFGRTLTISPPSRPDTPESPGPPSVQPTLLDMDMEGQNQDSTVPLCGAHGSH
The target in assay [7] is Myosin-IIIa (Homo sapiens) (UniProt Q8NEV4). Nature of the assay: Inhibition of MYO3A (unknown origin) assessed as residual activity at 100 nM by KINOMEscan analysis relative to control.
Chain of Myosin-IIIa (Homo sapiens) (Q8NEV4 whole entry): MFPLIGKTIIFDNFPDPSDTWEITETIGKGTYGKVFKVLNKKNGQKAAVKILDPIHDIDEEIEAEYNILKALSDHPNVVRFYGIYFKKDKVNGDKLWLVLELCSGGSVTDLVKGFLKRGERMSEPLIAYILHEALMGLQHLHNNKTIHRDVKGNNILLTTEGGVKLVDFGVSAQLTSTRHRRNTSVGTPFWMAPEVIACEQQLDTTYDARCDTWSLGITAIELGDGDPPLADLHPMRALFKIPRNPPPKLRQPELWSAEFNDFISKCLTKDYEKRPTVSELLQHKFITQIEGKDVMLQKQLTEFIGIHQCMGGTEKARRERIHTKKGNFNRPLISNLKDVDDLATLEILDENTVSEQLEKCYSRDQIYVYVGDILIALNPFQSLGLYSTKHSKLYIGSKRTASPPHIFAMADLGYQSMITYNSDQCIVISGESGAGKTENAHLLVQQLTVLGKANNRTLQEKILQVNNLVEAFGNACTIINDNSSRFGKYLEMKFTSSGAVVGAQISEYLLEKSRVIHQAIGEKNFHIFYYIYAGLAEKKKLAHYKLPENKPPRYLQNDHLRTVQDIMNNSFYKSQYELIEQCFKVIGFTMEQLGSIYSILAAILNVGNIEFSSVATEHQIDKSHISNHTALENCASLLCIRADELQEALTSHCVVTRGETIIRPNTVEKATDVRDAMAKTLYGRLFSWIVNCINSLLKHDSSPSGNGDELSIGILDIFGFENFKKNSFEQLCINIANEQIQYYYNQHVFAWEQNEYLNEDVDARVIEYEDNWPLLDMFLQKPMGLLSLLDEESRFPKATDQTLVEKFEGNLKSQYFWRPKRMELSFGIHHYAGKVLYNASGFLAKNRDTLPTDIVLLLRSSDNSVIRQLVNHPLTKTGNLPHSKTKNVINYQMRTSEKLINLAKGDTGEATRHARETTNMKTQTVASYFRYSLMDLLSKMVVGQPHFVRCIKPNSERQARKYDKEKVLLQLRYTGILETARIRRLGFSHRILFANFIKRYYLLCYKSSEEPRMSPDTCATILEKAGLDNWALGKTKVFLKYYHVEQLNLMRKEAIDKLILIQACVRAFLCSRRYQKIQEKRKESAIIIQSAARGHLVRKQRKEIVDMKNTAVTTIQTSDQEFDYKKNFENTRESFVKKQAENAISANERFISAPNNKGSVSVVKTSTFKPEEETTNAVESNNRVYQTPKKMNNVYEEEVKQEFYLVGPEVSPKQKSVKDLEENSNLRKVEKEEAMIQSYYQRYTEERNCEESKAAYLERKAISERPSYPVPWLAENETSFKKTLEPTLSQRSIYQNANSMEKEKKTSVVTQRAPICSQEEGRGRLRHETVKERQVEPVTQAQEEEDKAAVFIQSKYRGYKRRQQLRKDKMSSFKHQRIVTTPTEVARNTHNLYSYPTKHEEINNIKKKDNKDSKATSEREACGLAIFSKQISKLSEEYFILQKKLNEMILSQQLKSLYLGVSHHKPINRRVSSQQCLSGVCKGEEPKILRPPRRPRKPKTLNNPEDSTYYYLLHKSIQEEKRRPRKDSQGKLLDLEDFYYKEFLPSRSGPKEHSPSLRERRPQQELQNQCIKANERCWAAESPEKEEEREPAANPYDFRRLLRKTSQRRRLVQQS
The target in assay [8] is cAMP-dependent protein kinase catalytic subunit alpha (Homo sapiens) (UniProt P17612). Nature of the assay: Inhibition of PKAC-alpha (unknown origin) assessed as residual activity at 100 nM by KINOMEscan analysis relative to control.
The target in assay [9] is Ribosomal protein S6 kinase alpha-6 (Homo sapiens) (UniProt Q9UK32). Nature of the assay: Inhibition of C-terminal RSK4 kinetic domain 2 (unknown origin) assessed as residual activity at 100 nM by KINOMEscan analysis relative to control.
The target in assay [10] is T2, Testis-specific serine/threonine-protein kinase 1 (Homo sapiens) (UniProt Q9BXA7).
T2 sequence (whole entry): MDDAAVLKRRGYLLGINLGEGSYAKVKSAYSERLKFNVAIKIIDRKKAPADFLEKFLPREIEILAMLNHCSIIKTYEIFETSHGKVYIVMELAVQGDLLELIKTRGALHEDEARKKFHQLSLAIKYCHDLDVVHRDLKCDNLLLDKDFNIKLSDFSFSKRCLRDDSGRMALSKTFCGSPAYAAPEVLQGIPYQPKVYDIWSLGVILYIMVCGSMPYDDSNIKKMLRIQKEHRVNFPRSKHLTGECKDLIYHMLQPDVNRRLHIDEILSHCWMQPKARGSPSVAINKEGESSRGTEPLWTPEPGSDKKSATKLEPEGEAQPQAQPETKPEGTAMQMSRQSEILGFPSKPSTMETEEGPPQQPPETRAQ
Nature of the assay: Inhibition of TSSK1B (unknown origin) assessed as residual activity at 100 nM by KINOMEscan analysis relative to control.

Assay [11] addresses T3, Serine/threonine-protein kinase ULK2 (Homo sapiens) (UniProt Q8IYT8).
T3 sequence (whole entry): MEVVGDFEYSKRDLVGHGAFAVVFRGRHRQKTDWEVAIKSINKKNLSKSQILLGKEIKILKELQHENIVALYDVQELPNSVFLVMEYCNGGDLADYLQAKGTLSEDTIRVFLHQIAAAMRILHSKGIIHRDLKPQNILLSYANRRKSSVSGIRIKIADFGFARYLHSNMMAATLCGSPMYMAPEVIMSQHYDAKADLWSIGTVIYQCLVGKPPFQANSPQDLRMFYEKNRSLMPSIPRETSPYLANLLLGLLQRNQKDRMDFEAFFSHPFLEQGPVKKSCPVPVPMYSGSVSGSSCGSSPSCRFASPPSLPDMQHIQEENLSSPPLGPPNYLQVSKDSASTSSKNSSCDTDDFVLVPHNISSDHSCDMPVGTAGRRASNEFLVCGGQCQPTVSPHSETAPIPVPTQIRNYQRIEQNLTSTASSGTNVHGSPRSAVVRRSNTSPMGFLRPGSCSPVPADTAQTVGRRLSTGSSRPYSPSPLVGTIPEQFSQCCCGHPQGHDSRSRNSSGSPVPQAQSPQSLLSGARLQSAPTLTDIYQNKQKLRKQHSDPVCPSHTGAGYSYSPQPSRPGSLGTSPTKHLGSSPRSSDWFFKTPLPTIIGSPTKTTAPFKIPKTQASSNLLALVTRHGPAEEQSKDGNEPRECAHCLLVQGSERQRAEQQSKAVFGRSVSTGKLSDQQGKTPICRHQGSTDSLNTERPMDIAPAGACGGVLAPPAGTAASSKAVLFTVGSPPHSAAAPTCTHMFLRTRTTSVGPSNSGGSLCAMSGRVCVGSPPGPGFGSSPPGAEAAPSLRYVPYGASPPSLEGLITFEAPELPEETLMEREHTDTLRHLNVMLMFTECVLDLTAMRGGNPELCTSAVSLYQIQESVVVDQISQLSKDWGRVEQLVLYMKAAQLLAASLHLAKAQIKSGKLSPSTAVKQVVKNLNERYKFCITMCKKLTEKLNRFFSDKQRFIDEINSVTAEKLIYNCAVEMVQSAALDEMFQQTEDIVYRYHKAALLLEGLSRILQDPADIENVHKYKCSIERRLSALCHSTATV
Nature of the assay: Inhibition of ULK2 (unknown origin) assessed as residual activity at 100 nM by KINOMEscan analysis relative to control.

Assay [12] has as its target Wee1-like protein kinase 2 (Homo sapiens) (UniProt P0C1S8). The assay can be described thus: Inhibition of WEE2 (unknown origin) assessed as residual activity at 100 nM by KINOMEscan analysis relative to control.
The subject of assay [13] is K562. Nature of the assay: Effect on total ERK level in human K562 cells incubated for 60 mins by HTRF analysis. Format: functional, cell-based. A digest of the protocol:
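K-562 cells (wild-type KRAS) were sourced from ATCC. Cells were incubated with compound for 60 min, and total ERK was quantified alongside pERK.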
(Time-resolved FRET reads energy transfer from a long-lived donor to a nearby acceptor.)

Chain of Wee1-like protein kinase 2 (Homo sapiens) (P0C1S8 whole entry, looked up): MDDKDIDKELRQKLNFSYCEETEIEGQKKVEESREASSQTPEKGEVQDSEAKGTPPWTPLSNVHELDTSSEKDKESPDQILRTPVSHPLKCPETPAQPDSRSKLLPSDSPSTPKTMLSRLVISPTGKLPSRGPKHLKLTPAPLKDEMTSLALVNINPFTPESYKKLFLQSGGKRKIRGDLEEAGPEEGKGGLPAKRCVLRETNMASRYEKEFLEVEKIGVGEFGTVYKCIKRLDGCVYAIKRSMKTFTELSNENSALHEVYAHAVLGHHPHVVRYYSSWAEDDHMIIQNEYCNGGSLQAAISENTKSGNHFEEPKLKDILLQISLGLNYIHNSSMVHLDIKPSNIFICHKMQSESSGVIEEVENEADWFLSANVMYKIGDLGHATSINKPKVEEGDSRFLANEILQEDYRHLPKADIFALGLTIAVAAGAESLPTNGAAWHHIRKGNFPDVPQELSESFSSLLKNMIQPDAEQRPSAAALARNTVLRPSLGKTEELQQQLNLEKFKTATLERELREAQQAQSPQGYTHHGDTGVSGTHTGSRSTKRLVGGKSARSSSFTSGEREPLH
Chain of Tyrosine-protein kinase Lyn (Homo sapiens) (P07948 2-512 limits assumed): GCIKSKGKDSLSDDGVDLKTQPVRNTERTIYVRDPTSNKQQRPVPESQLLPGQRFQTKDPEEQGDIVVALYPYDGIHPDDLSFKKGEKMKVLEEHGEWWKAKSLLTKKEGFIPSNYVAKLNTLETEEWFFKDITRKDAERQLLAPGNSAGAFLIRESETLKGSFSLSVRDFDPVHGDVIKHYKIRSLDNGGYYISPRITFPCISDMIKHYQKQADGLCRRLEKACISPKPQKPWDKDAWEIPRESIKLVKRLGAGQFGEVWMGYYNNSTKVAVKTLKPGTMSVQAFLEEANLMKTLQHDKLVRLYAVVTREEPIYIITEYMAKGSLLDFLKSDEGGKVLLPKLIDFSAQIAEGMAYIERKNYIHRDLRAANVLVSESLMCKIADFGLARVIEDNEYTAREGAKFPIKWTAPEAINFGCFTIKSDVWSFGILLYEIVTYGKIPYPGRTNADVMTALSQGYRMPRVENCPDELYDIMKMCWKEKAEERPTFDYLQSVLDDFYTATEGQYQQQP

On to `COc1cc2ncnc(N[C@H](C)c3cccc4ccccc34)c2cc1OC`, for which the Activity in assay [1] stood at 88%; in [2] it was 98%; in assay [3], 85%; in assay [4], 84%; in assay [5], 73%; in assay [6], 100%. Further, the Activity worked out at 100% in [7]; 80% in [8]; 86% in assay [9]; 84% in [10]; 100% in assay [11]; 100% in assay [12].
In the case of `CNCc1ccccc1-c1csc([C@@H](C)Nc2nc(C)nc3cc(OC)c(OC)cc23)c1` [BAY-293], the result in [13] was inactive.
